Screening data from PubChem BioAssay.
NTR1 ag: NTR1 (human) agonism; P30989; NTR1-U2OS beta-arrestin-GFP spot imaging, agonist mode; activation, % at 20 µM; hit rate 0.17% among 330,000; AID 493036;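 active = activation at or above 40% of the spot to cytoplasm intensity ratio, with at least 20 cells analyzed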
MC4R barr agon: agonists of human melanocortin 4 receptor (MC4R) beta-arrestin | P32245 | U2OS MC4R beta-arrestin complementation, luminescence; percent of melanotan II response, DMSO zero | activation, % at 8.9 µM | hit rate 0.98% among 360,000;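 active = activation above a per-plate cutoff, the mean activation of sample wells on that plate plus 3 SD, cut at about 8% in these data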
Target sequence (P32245 whole entry, looked up): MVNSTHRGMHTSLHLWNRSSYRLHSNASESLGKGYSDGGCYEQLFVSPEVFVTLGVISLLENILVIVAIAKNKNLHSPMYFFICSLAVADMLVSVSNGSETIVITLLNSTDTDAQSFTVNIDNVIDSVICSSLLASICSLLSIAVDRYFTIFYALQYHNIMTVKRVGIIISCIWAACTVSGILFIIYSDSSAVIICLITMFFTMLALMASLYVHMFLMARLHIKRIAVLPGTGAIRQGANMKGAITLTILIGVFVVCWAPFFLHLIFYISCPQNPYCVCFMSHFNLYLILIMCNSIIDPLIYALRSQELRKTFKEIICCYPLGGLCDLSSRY
AI-2 QS modul: modulators of Vibrio harveyi AI-2 quorum sensing system. Vibrio harveyi JMH597 AI-2 luminescence/OD600 ratio, 9 h; hits give low values; strain lacks LuxN and CqsS sensors; 0 = neutral-control median. activity change, % at 7.5 µM. hit rate 0.4% among 300,000. AID 2094; in the data active = activity change below about -75%, passing the limit was not always enough;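 also: luminescence divided by OD600 gain over 9 h not by final OD600 alone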
MC4R antagonist: antagonists of human melanocortin 4 receptor (MC4R); P32245; inhibition, % at 6.5 µM; hit rate 0.48% among 360,000; MC4R-expressing cells, MTII-stimulated cAMP, LANCE TR-FRET;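 active = inhibition above its plate's cutoff, the mean of tested wells on that plate plus 3 SD, cut at about 29% in these data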
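material = U2OS cells stably expressing human melanocortin 4 receptor (MC4R) | also added = Melanotan II challenge | dosing = single nominal compound dose of 6.5 µM | detection = TR-FRET with Eu-cAMP and labeled anti-cAMP, 671 nm | replication = singlicate | timing = compound 30 min, challenge 1 h, detection 1 h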
Large screens that a line does not name were inactive. Hits are enriched below; roughly 1.8% of the tested compounds scored in any of these assays.

O=C(NCCC1=CCCCC1)C(c1ccccc1)c1ccccc1	MC4R barr agon 8.5
CC(=O)Nc1ccc(SCCC2CCCCN2C)cc1 (stereo not given)	none
CCOc1ccc(CCN2C(=S)N([C@@H](CC(C)C)CN3CCCC3CN3C(=S)NC[C@@H]3Cc3ccc(O)cc3)C[C@@H]2Cc2ccc(O)cc2)cc1 (stereo not given in full)	none (no result: NTR1 ag, AI-2 QS modul)
NC(=O)C(c1ccc(Cl)cc1)c1ccc(Sc2ccc(Cl)cc2)nn1 (stereo not given)	AI-2 QS modul -83.5
COc1ccc(C(=O)Nc2ccc(Nc3ccccc3)cc2)cc1Br	MC4R barr agon 9.4
CC(C)c1nc(C(=O)N2CCc3c([nH]c4ccccc34)C2c2ccccn2)cs1 (stereo not given)	MC4R barr agon 9.0
CSCc1ccc(C(=O)Nc2cccc(C)c2C)cc1	none
COc1ccc(Cl)cc1NC(=O)CN(C)C(=O)Cn1cnnn1	none (no result: AI-2 QS modul)
CC1=CC(=O)C(C(C)C)=C/C1=N/OC(=O)c1cccc([N+](=O)[O-])c1	none
COc1ccc(NC(=O)c2ccc(NC3CC(=O)N(c4ccc(C)cc4C)C3=O)cc2)cc1 (stereo not given)	MC4R barr agon 8.2
Oc1c(CN2CCCCC2)cc(Br)c2cccnc12	AI-2 QS modul -87
Cn1cnc(S(=O)(=O)N2CCN(C(c3ccc(F)cc3)c3ccc(F)cc3)CC2)c1	none
Cc1ccc(C(=O)N/C(=C\c2ccco2)C(=O)NCCN2CCOCC2)cc1C	MC4R barr agon 8.4
O=[N+]([O-])c1ccc(C2CN=C(Nc3ccccc3)S2)cc1 (stereo not given)	none
Cc1cc(NC(=O)c2ccc([N+](=O)[O-])o2)ccc1NC(=O)c1ccco1	AI-2 QS modul -94 (no result: NTR1 ag)
CCCCC1CC(=O)NC1(C(=O)OCC)C(=O)OCC (stereo not given)	none (no result: NTR1 ag, AI-2 QS modul)
NS(=O)(=O)c1cccc(NS(=O)(=O)c2ccc3ccccc3c2)c1	AI-2 QS modul -96.9
CCCCCCN1C(=O)CC(NC(=O)OCC2c3ccccc3-c3ccccc32)C/C=C\C1C(C)C (stereo not given)	none (no result: AI-2 QS modul)
COc1cccc(-c2cnc3c(NC=O)cc(-c4ccncc4)cn23)c1	none (no result: NTR1 ag, AI-2 QS modul)
Nc1ncn([C@@H]2O[C@H](CO)[C@@H](O)[C@H]2O)c(=O)n1	AI-2 QS modul -87
COc1ccccc1NC(=O)NCc1nc(-c2ccc(C(F)(F)F)cc2)no1	MC4R barr agon 8.5
Cc1ccsc1C(=O)Nc1nnc(-c2ccco2)o1	AI-2 QS modul -127.2
O=S(=O)(NCc1nnc2ccccn12)c1ccc(F)cc1	none (no result: AI-2 QS modul)
C/C=C(\C)C(=O)OC1[C@H](OC(C)=O)C2(CO)C(CC1(C)C)C1=CCC3C4(C)CCC(O[C@@H]5O[C@H](C(=O)O)[C@@H](O[C@@H]6O[C@H](CO)[C@@H](O)[C@H](O)[C@H]6O)[C@H](O)[C@H]5O[C@H]5O[C@H](CO)[C@@H](O)[C@H](O)[C@H]5O)[C@](C)(CO)C4CCC3(C)[C@]1(C)C[C@H]2O (stereo not given in full)	MC4R antagonist 95 (no result: NTR1 ag, AI-2 QS modul)
O=C(NCC1OCCc2ccccc21)c1ccc(NC(=O)c2cccc(Br)c2)cc1 (stereo not given)	MC4R barr agon 9.5
CCC(=O)NC(Cc1ccccc1)c1nc2ccccc2[nH]1 (stereo not given)	none
NS(=O)(=O)c1cccc(NC(=O)CSc2nnc(C3CC3)n2-c2ccccc2)c1	none (no result: AI-2 QS modul)
Cc1nc(SC(C)C(=O)NC2CCCC2)c2ccccc2n1 (stereo not given)	none (no result: AI-2 QS modul)
O=C(NCCc1ccccc1)/C(=N\O)c1ccccc1	AI-2 QS modul -78.7
CCN1C(=O)/C(=C\c2ccc(F)cc2)N=C1SCC(=O)NCc1ccco1	MC4R barr agon 8.6
Cc1cccc(C)c1NC(=O)c1cccc(COc2cc(Cl)ccc2Cl)c1	MC4R barr agon 12
CC1(C(=O)NS(=O)(=O)c2ccc3c(c2)CCO3)CCN1C(=O)c1ccccc1CCc1ccccc1 (stereo not given)	none (no result: NTR1 ag, AI-2 QS modul)
CC(C(=O)Nc1ccccc1)c1ccc(-c2ccccc2)c(F)c1 (stereo not given)	none
CCCc1cc(=O)oc2c3c(cc(OCC(=O)N[C@@H](C)C(=O)O)c12)OC(C)(C)CC3	none
CN(C)CCCNC(=O)/C(=N\O)c1ccccc1	none
Cc1ccc(Cn2c(SCC(=O)Nc3cc(C)on3)nc3ccccc3c2=O)cc1	MC4R barr agon 8.8
Cc1cc(C)cc(NC(=O)c2ccc([N+](=O)[O-])o2)c1	AI-2 QS modul -110
COc1ccc(NC(=O)CN2C(=O)C(=O)N(C3CCCC3)C2=O)c(OC)c1	none (no result: AI-2 QS modul)
Cc1cc(S(=O)(=O)N2CCOCC2)ccc1OCC(=O)Nc1ccc(F)cc1	none
CN(C)S(=O)(=O)c1ccc(C(=O)OCC2CC2(Cl)Cl)cc1 (stereo not given)	AI-2 QS modul -77
CCNC(=O)N1C[C@H]2CON(C)[C@H]2C[C@H]1c1ccccc1Br	none (no result: NTR1 ag, AI-2 QS modul)
O=C(Nc1ccc(Cl)cc1)Nc1csc([N+](=O)[O-])c1	AI-2 QS modul -82.8
O=C(CCOc1ccccc1)Nc1ccc([N+](=O)[O-])cc1	AI-2 QS modul -79
O=C(Nc1cccnc1)c1cc(-c2cccnc2)nc2ccc(Br)cc12	none
CC1=CC2=NC(=O)/C(=C\c3cccn3CCOc3cccc(C)c3)C(=N)N2O1	none
Oc1[nH]c2ccccc2c1N=Nc1nc(Nc2ccccc2)nc(N2CCOCC2)n1	MC4R antagonist 28
O=C(Nc1ccc(Cl)cc1Cl)c1cccc(N2C(=O)C=CC2=O)c1	MC4R antagonist 57.2
CC1(NC(=S)Nc2ccccc2)CCS(=O)(=O)C1 (stereo not given)	MC4R barr agon 9.1
CC1=CC(=O)C(C(C)C)=CC1=NC(=O)c1ccc(C)cc1	MC4R antagonist 51
CCn1c(CCCOc2ccc(Cl)cc2Cl)nnc1SCC(=O)Nc1cccc(F)c1	MC4R barr agon 9.8
COc1cc(NC(=O)CN2CCC(Cc3ccccc3)CC2)c(C)cc1[N+](=O)[O-]	MC4R barr agon 9.5
Cc1ccc(Sc2c(C)nn(C(=O)c3cccc(S(=O)(=O)N4CCOCC4)c3)c2C)cc1	MC4R barr agon 9.2
O=c1oc(-c2ccccc2Cl)nc2ccsc12	AI-2 QS modul -82.8
CC1CCc2nc(NC(=O)CN3CCN(Cc4ccc5c(c4)OCO5)CC3)sc2C1 (stereo not given)	MC4R barr agon 9.3
C[C@@H](CN1CCC[C@H]1CN1C(N)=NC[C@@H]1Cc1ccccc1)N1C[C@@H](Cc2ccccc2)N(CCc2ccc(Cl)c(Cl)c2)C1=N	MC4R antagonist 33 (no result: AI-2 QS modul)
CC(C)c1ccc(CNc2ccc3c(c2)ncn3C)cc1	AI-2 QS modul -79
Cc1nc(C(=O)N2CCc3c([nH]c4ccccc34)C2c2ccccn2)cs1 (stereo not given)	none
O=C(Nc1ccc(Br)cc1)N1CCCCCCC1	none
Cc1ccc(C)c(OCC(=O)O/N=C(\N)c2cccnc2)c1	none
Cc1ccc(NC(=O)Nc2ccccc2)cc1[N+](=O)[O-]	none
CC1CCN(C(=O)/C=C/c2ccc(C(C)(C)C)cc2)CC1	AI-2 QS modul -89
Cc1ccc(/C=N/Nc2cn[nH]c(=O)n2)o1	none
CCOc1ccc(NC(=O)NCc2ccc3c(c2)OCO3)cc1	none
C=CCc1cccc2cc(C(=O)O)c(=O)oc12	none
COc1cccc(-c2sc3ccccc3c2-c2ccc(OCCN3CCCCC3)cc2)c1	MC4R barr agon 18 (no result: AI-2 QS modul)
CC(=O)c1ccc(NC(=O)CCCC(=O)c2ccccc2)cc1	none
CCCN(CC(=O)Nc1ccccc1C)C(=O)c1cccc(-n2cnnn2)c1	none
CCOC(=O)c1ccc(NC(=O)C(C)N2C(=O)c3ccccc3C2=O)cc1 (stereo not given)	none
Cc1nccn1CC(=O)c1ccc(O)c(O)c1	none (no result: AI-2 QS modul)
